Data from ChEMBL document CHEMBL2086366, “Chemical optimization of new ligands of the low-density lipoprotein receptor as potential vectors for central nervous system targeting” (J Med Chem, 2012).
Where a SMILES comes first, the peptide text is derived from it. Bridges are numbered along the chain shown (N, C = ends).

Experiments:
Mus musculus = test: Biodistribution in iv dosed dorsal spinal cord of C57-B16 mouse after 10 mins by real time biphoton microscopic analysis; type: ADME, organism-based; conditions: in vivo
How it was run: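 C57-Bl6 mice (>7 weeks) anesthetized with ketamine-xylazine (100 mg/kg, 10 mg/kg), T13 laminectomy; 200 μL Rhodamine Red-X-labelled peptide (167 μM in DMSO + PBS) given iv, sometimes with 70 kDa fluorescein dextran. Two-photon imaging (840 nm excitation) of superficial dorsal spinal cord (first 100 μm) from 10 min after injection; scrambled peptide and free dye as controls.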

[1] = Half life in Swiss mouse plasma; type: ADME, cell-free
How it was run: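 Peptide in 0.9% NaCl was spiked into freshly collected Swiss mouse blood at 2 μM nominal (n = 3) and kept at 37 °C for 0, 0.5, 1, 2, 5 and 8 h. Plasma was separated, acidified with formic acid, and protein precipitated with acetonitrile. Analysis was by LC-MS/MS (positive ESI), LLOQ 25-50 nM.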

[2] = biological target: Low-density lipoprotein receptor (Homo sapiens) (UniProt P01130); test: Displacement of S-tagged Ac-DSGL[CMPRLRGC]cDPR-NH2 from human DsRed2-fused LDLR expressed in CHO cells at 10 uM after 1 hr by FRET assay; type: cell-based
How it was run: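 CHO cells stably expressing hLDLR-DsRed2 (Ham-F12, 5% FBS, Geneticin) at 800 000 cells/well were incubated in triplicate with S-tagged reference peptide (10 μM) plus test peptide (10 μM) in Ham-F12/1% BSA, 1 h, 37 °C. Scrambled and untagged peptide controls were included; values are means of at least three points.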

Chain of Low-density lipoprotein receptor (Homo sapiens) (P01130 whole entry, the tested form may be a part): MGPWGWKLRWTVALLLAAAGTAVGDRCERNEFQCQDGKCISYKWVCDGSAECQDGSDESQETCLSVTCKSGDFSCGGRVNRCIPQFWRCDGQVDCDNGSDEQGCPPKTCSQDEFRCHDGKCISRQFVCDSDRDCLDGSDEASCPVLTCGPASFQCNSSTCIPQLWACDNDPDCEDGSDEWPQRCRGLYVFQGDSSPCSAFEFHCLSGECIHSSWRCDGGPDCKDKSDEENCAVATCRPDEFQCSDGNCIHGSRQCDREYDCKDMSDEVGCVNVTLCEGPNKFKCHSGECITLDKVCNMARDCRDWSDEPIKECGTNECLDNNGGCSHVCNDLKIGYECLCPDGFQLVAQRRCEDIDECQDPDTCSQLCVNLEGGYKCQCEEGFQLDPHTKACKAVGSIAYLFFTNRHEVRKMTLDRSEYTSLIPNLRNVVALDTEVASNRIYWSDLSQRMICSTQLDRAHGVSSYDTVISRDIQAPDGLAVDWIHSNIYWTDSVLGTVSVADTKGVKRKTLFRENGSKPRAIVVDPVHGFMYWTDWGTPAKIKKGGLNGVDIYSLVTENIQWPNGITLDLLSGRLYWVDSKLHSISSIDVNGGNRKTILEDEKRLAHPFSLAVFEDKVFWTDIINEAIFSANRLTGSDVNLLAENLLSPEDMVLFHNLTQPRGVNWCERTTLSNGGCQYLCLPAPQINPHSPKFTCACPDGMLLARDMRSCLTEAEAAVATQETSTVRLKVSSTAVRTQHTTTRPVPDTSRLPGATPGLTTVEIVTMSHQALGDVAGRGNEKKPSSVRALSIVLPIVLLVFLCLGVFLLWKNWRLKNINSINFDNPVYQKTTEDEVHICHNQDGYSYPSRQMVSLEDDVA

Drug uptake (Mus musculus) | half-life [1] | inhibition [2] | Molecule
– | 2.9 h | – | CSCC[C@@H]1NC(=O)[C@@H](NC(C)=O)C(C)(C)SSC[C@@H](C(N)=O)NC(=O)CN(C)C(=O)[C@H](CCCNC(=N)N)NC(=O)[C@H](CC(C)C)NC(=O)[C@H](CCCNC(=N)N)NC(=O)[C@@H]2CSCN2C1=O
– | – | 0% | Ac-DSGLSMPRLRGSDPR-NH2
– | 2.99 h | – | CSCC[C@@H]1NC(=O)[C@@H](NC(C)=O)C(C)(C)SSC[C@@H](C(N)=O)NC(=O)CNC(=O)[C@H](CCCNC(=N)N)NC(=O)[C@H](CC(C)C)NC(=O)[C@H](CCCNC(=N)N)NC(=O)[C@@H]2CCCCN2C1=O
– | – | 58% | CSCC[C@@H]1NC(=O)[C@@H](NC(=O)[C@H](CC(C)C)NC(=O)[C@H](C)NC(=O)[C@H](CO)NC(=O)[C@H](CC(=O)O)NC(C)=O)CSSC[C@@H](C(=O)N[C@@H](CC(=O)O)C(=O)N2CCC[C@H]2C(=O)N[C@@H](CCCNC(=N)N)C(N)=O)NC(=O)CNC(=O)[C@H](CCCNC(=N)N)NC(=O)[C@H](CC(C)C)NC(=O)[C@H](CCCNC(=N)N)NC(=O)[C@@H]2CCCN2C1=O (Ac-DSALCMPRLRGCDPR-NH2; disulfide 5-12)
– | – | 55% | CSCC[C@@H]1NC(=O)[C@@H](NC(=O)[C@H](CC(C)C)NC(=O)CNC(=O)[C@H](CO)NC(=O)[C@H](CC(=O)O)NC(C)=O)CSSC[C@@H](C(=O)N[C@@H](CC(=O)O)C(=O)N2CCC[C@H]2C(=O)N[C@@H](CCCNC(=N)N)C(N)=O)NC(=O)CNC(=O)[C@H](CCCNC(=N)N)NC(=O)[C@H](CC(C)C)NC(=O)[C@H](CCCNC(=N)N)NC(=O)[C@@H]2CCCN2C1=O
– | 2.26 h | – | CSCC[C@@H]1NC(=O)[C@H](NC(C)=O)CSSC[C@@H](C(N)=O)NC(=O)CN(C)C(=O)[C@H](CCCNC(=N)N)NC(=O)[C@H](CC(C)C)NC(=O)[C@H](CCCNC(=N)N)NC(=O)[C@@H]2CSCN2C1=O
– | – | 0% | Ac-DSGLAMPRLRGCDPR-NH2

Second part, the molecule before the results:

Molecule | Drug uptake (Mus musculus) | half-life [1] | inhibition [2]
CSCC[C@@H]1NC(=O)[C@H](NC(C)=O)CSSC[C@@H](C(N)=O)NC(=O)CNC(=O)[C@H](CCCNC(=N)N)NC(=O)[C@H](CC(C)C)NC(=O)[C@H](CCCNC(=N)N)NC(=O)[C@@H]2CCCN2C1=O | Active | 3.03 h | –
CSCC[C@@H]1NC(=O)[C@@H](NC(C)=O)CSSC[C@@H](C(N)=O)NC(=O)CNC(=O)[C@H](CCCNC(=N)N)NC(=O)[C@@H]2CCCN2C1=O (Ac-CMPRGC-NH2; disulfide 1-6) | – | – | 39%
CSCC[C@H](NC(=O)[C@H](CS)NC(=O)[C@H](CC(C)C)NC(=O)CNC(=O)[C@H](CO)NC(=O)[C@H](CC(=O)O)NC(C)=O)C(=O)N1CCC[C@H]1C(=O)N[C@@H](CCCNC(=N)N)C(=O)N[C@@H](CC(C)C)C(=O)N[C@@H](CCCNC(=N)N)C(=O)NCC(=O)N[C@@H](CS)C(=O)N[C@@H](CC(=O)O)C(=O)N1CCC[C@H]1C(=O)N[C@@H](CCCNC(=N)N)C(N)=O | – | – | 50%
CSCC[C@@H]1NC(=O)[C@@H](NC(=O)[C@H](CC(C)C)NC(=O)CNC(=O)[C@H](CO)NC(=O)[C@H](CC(=O)O)NC(C)=O)CSSC[C@@H](C(=O)N[C@@H](C)C(=O)N2CCC[C@H]2C(=O)N[C@@H](CCCNC(=N)N)C(N)=O)NC(=O)CNC(=O)[C@H](CCCNC(=N)N)NC(=O)[C@H](CC(C)C)NC(=O)[C@H](CCCNC(=N)N)NC(=O)[C@@H]2CCCN2C1=O (Ac-DSGLCMPRLRGCAPR-NH2; disulfide 5-12) | – | – | 70%
CSCC[C@@H]1NC(=O)[C@@H](NC(C)=O)CSSC[C@@H](C(N)=O)NC(=O)CNC(=O)[C@H](CCCNC(=N)N)NC(=O)[C@H](CC(C)C)NC(=O)[C@H](CCCNC(=N)N)NC(=O)[C@@H]2CCCN2C1=O | – | 1.47 h | –
CSCC[C@@H]1NC(=O)[C@H](NC(C)=O)C(C)(C)SSC[C@@H](C(N)=O)NC(=O)CNC(=O)[C@H](CCCNC(=N)N)NC(=O)[C@H](CC(C)C)NC(=O)[C@H](CCCNC(=N)N)NC(=O)[C@@H]2CCCCN2C1=O | – | 1.7 h | –
CSCC[C@@H]1NC(=O)[C@@H](NC(=O)[C@H](C)NC(=O)CNC(=O)[C@H](CO)NC(=O)[C@H](CC(=O)O)NC(C)=O)CSSC[C@@H](C(=O)N[C@@H](CC(=O)O)C(=O)N2CCC[C@H]2C(=O)N[C@@H](CCCNC(=N)N)C(N)=O)NC(=O)CNC(=O)[C@H](CCCNC(=N)N)NC(=O)[C@H](CC(C)C)NC(=O)[C@H](CCCNC(=N)N)NC(=O)[C@@H]2CCCN2C1=O (Ac-DSGACMPRLRGCDPR-NH2; disulfide 5-12) | – | – | 64%
CSCC[C@@H]1NC(=O)[C@H](NC(C)=O)CSSC[C@@H](C(N)=O)NC(=O)CNC(=O)[C@H](CCCNC(=N)N)NC(=O)[C@H](CC(C)C)NC(=O)[C@H](CCCNC(=N)N)NC(=O)[C@@H]2CSCN2C1=O | – | 1.8 h | –
CSCC[C@@H]1NC(=O)[C@@H](NC(=O)[C@H](CC(C)C)NC(=O)CNC(=O)[C@H](CO)NC(=O)[C@H](CC(=O)O)NC(C)=O)CSSC[C@@H](C(=O)N[C@@H](CC(=O)O)C(=O)N2CCC[C@H]2C(=O)N[C@@H](C)C(N)=O)NC(=O)CNC(=O)[C@H](CCCNC(=N)N)NC(=O)[C@H](CC(C)C)NC(=O)[C@H](CCCNC(=N)N)NC(=O)[C@@H]2CCCN2C1=O (Ac-DSGLCMPRLRGCDPA-NH2; disulfide 5-12) | – | – | 55%
CSCC[C@@H]1NC(=O)[C@@H](NC(=O)[C@H](CC(C)C)NC(=O)CNC(=O)[C@H](C)NC(=O)[C@H](CC(=O)O)NC(C)=O)CSSC[C@@H](C(=O)N[C@@H](CC(=O)O)C(=O)N2CCC[C@H]2C(=O)N[C@@H](CCCNC(=N)N)C(N)=O)NC(=O)CNC(=O)[C@H](CCCNC(=N)N)NC(=O)[C@H](CC(C)C)NC(=O)[C@H](CCCNC(=N)N)NC(=O)[C@@H]2CCCN2C1=O (Ac-DAGLCMPRLRGCDPR-NH2; disulfide 5-12) | – | – | 20%
